# This excerpt belongs to a sample that is enriched for hits.
# V-ATPase pH: regulators of yeast V-ATPase proton transport; 350,000 tested, 0.37% active; response, % at 10 µM; S. cerevisiae, pHLuorin cytosolic pH fluorescence; AID 504577; in the data active = response mostly above about 7.3%, no sharp cut-off; inactive = mostly below about 5.4%; note: actives read high
# ABCB6 inh 2: human ABCB6 transporter inhibition; Q9NP58; fluorescence ratio to DMSO, % at 10 µM; 360,000 tested, 0.19% active; AID 602162; K562-ABCB6 porphyrin accumulation, flow cytometry, 1 h; stronger effect = lower value;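 active = fluorescence ratio to DMSO below 75%, the collection mean minus 3 SD; inconclusive = too few cells collected in the well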;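 note: signal is porphyrin accumulated inside mitochondria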
# Dynein transport: dynein cargo transport inhibition | 3617.4 mouse cells, GR-EGFP nuclear translocation imaging; test concentration mostly 20 µM; stimulated with dexamethasone, 1 µM; stronger effect = lower value | 220,000 tested, 0.47% active | z-score, hits read low;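 active = plate z-score of nuclear minus cytoplasmic receptor signal below a set negative limit, without overly bright fluorescence or cell loss, cut at about -3.5 in these data, passing the limit was not always enough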;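 note: z-score of nuclear minus cytoplasmic ring GR-EGFP intensity difference per well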
#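 Buffer or medium: tet-free, stripped-serum medium; reagent: dexamethasone at 1.0 µM final, 30 min; incubation: 48 h induction, 1 h compound, 30 min dex at 37 °C; measured by: formaldehyde fixation, Hoechst nuclear stain, 10x automated fluorescence imaging; read-out: nuclear-to-cytoplasmic GR-EGFP distribution per well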
# pCIP destab: lowers stability of the mouse p/CIP coactivator protein. Q05BA5. F442A p/CIP-EGFP cells, EGFP fluorescence, 16 h. decrease of EGFP signal, % at 10 µM. 290,000 tested, 0.01% active. AID 1984;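 active = EGFP signal decrease of at least 30% at 10 µM or well 3 SD below plate mean, unless failing retest; inactive = the rest, including hits failing retest or dose response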
# KCC2 mod: modulates chloride dependent transport by human KCC2 | Q9H2X9 | KCC2 cells, thallium flux FluoZin-2 fluorescence | B-score of Tl+ flux slope (higher = more flux/activation; lower = inhibition) at 10 µM | 190,000 tested, 2.2% active | AID 1456;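 active = thallium flux slope and its plate-corrected score both differing from the plate sample mean at a set confidence after two filtering rounds, in either direction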;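 note: slope of fluorescence scaled to starting intensity during 10 to 20 s after thallium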
# KCC2 secondary: KCC2 (human) modulation, secondary assay; AID 1713; HEK293-KCC2, thallium flux, FluoZin2 fluorescence; stronger effect = higher value; 3,700 tested, 15% active; normalised thallium flux (F/F0 slope) at 10 µM; shares compounds with KCC2 mod;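 active = thallium flux slope above the same plate's solvent-only control mean plus 3 SD; inconclusive = the two replicate wells disagree; inactive = no significant difference from solvent-only control wells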
# KCC2 bumet counter: thallium flux persisting under bumetanide in KCC2 cells, counter-screen secondary assay | shares compounds with KCC2 mod | AID 1714 | 3,700 tested, 49% active | normalized thallium flux at 10 µM | HEK293-KCC2 + bumetanide/ouabain, thallium flux FluoZin2; stronger effect = higher value;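 active = thallium entry rate above the same plate's blocked-transporter control wells by more than 3 SD; inconclusive = the two repeat wells disagree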;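 note: raw slope of fluorescence over initial fluorescence between 10 and 20 s after thallium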
# KCC2 sec2: confirmation of human KCC2 transport modulators. shares compounds with KCC2 mod. HEK293-KCC2, thallium flux FluoZin2 fluorescence; actives lie on both sides; F/F0 rise rate, 10–20 s post-thallium. normalized thallium flux at 10 µM. 3,700 tested, 23% active;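 active = thallium flux slope more than 3 SD above or below the plate's solvent-only control mean, mostly below; inconclusive = the two repeat wells disagreed; inactive = no significant shift from solvent-only controls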
# HEK counter1: acts in parental HEK cells, KCC2 counter-screen; shares compounds with KCC2 mod; HEK293 parental cells, thallium flux FluoZin2, ouabain; baseline-ratio fluorescence slope, 10–20 s after thallium; thallium flux rate (normalised fluorescence) at 10 µM; 3,700 tested, 46% active; AID 1716;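 active = thallium flux rate significantly above the same plate's solvent-only control wells, beyond their mean plus 3 SD; inconclusive = the two replicate wells gave conflicting results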
# KCC2 ouabain: modulates human KCC2 on retest with ouabain; shares compounds with KCC2 mod; HEK293-KCC2, thallium flux FluoZin2 fluorescence; bidirectional: low = inhibitor, high = activator; raw Tl+ flux slope (below DMSO = inhibition, above = activation) at 10 µM; 3,700 tested, 48% active;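 active = thallium flux slope beyond 3 SD from same-plate DMSO control mean in most replicates, usually higher, sometimes lower; inconclusive = repeat tests gave conflicting results; inactive = no significant difference from controls in most replicates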;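 note: slope of initial-normalized fluorescence between seconds 10 and 20 after thallium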
# HEK293 Tl flux2: parental HEK flux effect, counter-screen 2; shares compounds with KCC2 mod; HEK293 parental, thallium flux FluoZin-2 fluorescence slope; thallium flux slope at 10 µM; 3,700 tested, 33% active; AID 1718;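 active = thallium flux slope above the same plate's solvent-control mean plus 3 SD in both duplicate wells; inconclusive = duplicate wells that disagreed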;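 note: run without ouabain in cells lacking the KCC2 cotransporter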
# Numbers stand for hits; i = inactive; ? = inconclusive; nt = not tested or not shown.
SMILES,V-ATPase pH,ABCB6 inh 2,Dynein transport,pCIP destab,KCC2 mod,KCC2 secondary,KCC2 bumet counter,KCC2 sec2,HEK counter1,KCC2 ouabain,HEK293 Tl flux2
CCCCn1c(SCC(N)=O)nc2c(sc3ccccc32)c1=O,i,i,i,i,i,nt,nt,nt,nt,nt,nt
CC1(C)CC(=O)C=C(c2ccc(-c3cccc(C(N)=O)c3)cc2)C1=O,i,i,nt,nt,nt,nt,nt,nt,nt,nt,nt
O=c1ccc(Cc2ccccn2)n[nH]1,i,i,i,i,2.42,i,i,i,i,i,i
Cc1nn(-c2ccccc2)c(C)c1/C=C/C(=O)OCC(=O)NC1CCS(=O)(=O)C1 (stereo not drawn),i,i,i,i,nt,i,i,i,i,i,i
S=c1[nH]nc(COc2ccccc2)n1/N=C/C=C/c1ccccc1,i,i,i,i,12.3,0.0135,0.139,i,0.0209,0.0563,?
Cc1nc2ccccc2c(=O)n1NC(=O)c1ccc(C(C)(C)C)cc1,i,i,nt,i,nt,nt,nt,nt,nt,nt,nt
O=C(Nc1cccc(OC(F)(F)F)c1)C1Cc2c(-c3ccc(Cl)cc3)ccnc2O1 (stereo not drawn),nt,i,nt,nt,nt,nt,nt,nt,nt,nt,nt
Cc1ccc2c(c1)C1CN(C)CCC1N2C(=O)COc1ccc(N(C)C(=O)c2ccccc2)cc1 (stereo not drawn),i,i,i,i,i,nt,nt,nt,nt,nt,nt
CNC(=S)N/N=C/c1c(C)cccc1Cl,i,i,i,i,4.4,i,0.0174,i,0.00854,?,i
O=C(CSc1cccc2cccnc12)Nc1ccc(S(=O)(=O)N2CCOCC2)cc1,i,i,i,i,9.6,i,0.02,i,0.016,?,0.013
S=c1[nH]nc(CCc2ccc(Cl)cc2)o1,i,i,i,i,-7.8,i,i,0.023,i,0.04,i
N#CC1=C(S)N=C(N)C(c2nc(-c3ccccc3)cs2)C12CCCCC2 (stereo not drawn),nt,i,i,i,-3.9,i,i,0.022,i,0.016,i
COc1ccc(Cc2nn3c(-c4ccccc4Br)nnc3s2)cc1,i,i,i,i,i,nt,nt,nt,nt,nt,nt
CCOC(=O)c1cc2c(nc1NC(=S)NCc1ccccc1)CCCC2,i,i,i,i,5.2,i,0.03,0.039,0.038,0.063,0.018
S=c1[nH]nc(-c2ccco2)n1/N=C/C=C/c1ccco1,i,i,i,i,i,nt,nt,nt,nt,nt,nt
CC(=O)Nc1ccc(S(=O)(=O)NC2(c3ccccc3)C(=O)N(C)C(=O)N(C)C2=O)cc1,i,i,nt,nt,nt,nt,nt,nt,nt,nt,nt
O=C(Cc1csc(Nc2nc(=S)[nH]c3ccccc23)n1)NCc1cccc(Cl)c1,i,i,i,i,nt,nt,nt,nt,nt,nt,nt
Cc1cccc(N2CCN(C(=O)CCCn3c(=S)[nH]c4cc5c(cc4c3=O)OCO5)CC2)c1C,i,i,i,i,nt,i,0.0121,i,?,?,?
Oc1ccc(/C=N/n2cc(-c3ccccc3)[nH]c2=S)cc1,i,i,i,i,i,nt,nt,nt,nt,nt,nt
CC(C)(C)c1ccc(-c2n[nH]c(=S)n2C2CCCC2)cc1,i,i,i,i,nt,nt,nt,nt,nt,nt,nt
CCOC(=O)c1c(NC(=S)Nc2ccc(OC)cc2)sc2c1CCCCC2,i,i,i,i,4.7,i,0.011,i,0.012,i,i
Cn1cc(Br)c(C(=O)Nc2sc3c(c2C#N)CCC3)n1,i,i,i,i,i,nt,nt,nt,nt,nt,nt
Cc1nc(NC(C)c2ccccc2)c2c3c(sc2n1)CCC3 (stereo not drawn),i,i,i,i,-6.3,i,i,i,i,i,i
CNC(=O)c1ccc(-c2nc(-c3ccccc3)cs2)cc1,i,i,i,i,i,nt,nt,nt,nt,nt,nt
Cc1ccc(Cn2c(O)c(N=NC(=S)Nc3ccccc3F)c3cc(S(=O)(=O)N4CCOCC4)ccc32)cc1,i,i,i,i,i,nt,nt,nt,nt,nt,nt
SMILES,V-ATPase pH,ABCB6 inh 2,Dynein transport,pCIP destab,KCC2 mod,KCC2 secondary,KCC2 bumet counter,KCC2 sec2,HEK counter1,KCC2 ouabain,HEK293 Tl flux2
CCn1c(O)c(N=NC(=O)c2cccs2)c2ccccc21,i,i,i,i,8.8,?,0.029,i,0.013,0.027,0.011
COc1cc(-c2nnc(SC/C=C/c3ccccc3)n2N)cc(OC)c1OC,i,i,i,i,-6,i,i,i,i,i,i
COc1cccc(NC(=O)COC(=O)c2ccc(S(=O)(=O)NCc3ccco3)cc2)c1,i,i,i,i,i,nt,nt,nt,nt,nt,nt
C/C(=N\NC(=O)c1ccc(-c2ccccc2)cc1)c1ccco1,i,i,nt,i,nt,nt,nt,nt,nt,nt,nt
O=C(COC(=O)CSc1ccccc1)NC1CCS(=O)(=O)C1 (stereo not drawn),i,i,nt,nt,nt,nt,nt,nt,nt,nt,nt
CCCC1NC(=O)c2cccnc2-n2c1nc1ccc(OC)cc1c2=O (stereo not drawn),i,i,nt,nt,nt,nt,nt,nt,nt,nt,nt
COc1cccc(-c2nnc(NC(=O)c3cccc(F)c3)o2)c1,i,i,i,i,33,?,0.1,0.088,0.085,0.092,0.083
Nc1ccc2c(c1)ncn2CCCn1cnc2cc(N)ccc21,i,i,i,i,nt,i,i,?,i,i,i
COc1ccc(-c2oc3c(OC)c(OC)c(OC)c(O)c3c(=O)c2OC)cc1OC,i,i,i,i,i,nt,nt,nt,nt,nt,nt
C/C(=N\NC(=O)c1cc([N+](=O)[O-])cc([N+](=O)[O-])c1)c1ccco1,i,i,i,i,38.3,0.0304,0.0746,?,0.0377,0.0551,0.0166
COc1cc(NS(=O)(=O)c2ccc(C)cc2)c2ncccc2c1,i,i,i,i,49,0.028,0.093,i,?,0.062,?
S=C(N=Nc1ccccc1)NNc1ccccc1,i,i,i,i,22.6,i,0.0178,0.0392,0.0188,0.0271,0.024
C/C(=N\NC(=O)c1ccc(Cl)cc1)c1cccs1,12.4,i,i,i,25.2,i,0.0396,0.0496,0.0337,0.0406,0.029
c1ccc(Cn2c(SCc3nc4ccccc4s3)nnc2-c2ccco2)cc1,i,i,i,i,-3.4,i,?,0.027,0.0053,?,0.0076
Fc1ccccc1N=C1NN=C(c2ccccc2)CS1,i,i,i,i,i,nt,nt,nt,nt,nt,nt
O=C(NC(=S)Nc1cccc(C(F)(F)F)c1)c1ccc2nonc2c1,i,i,i,i,52,0.024,0.12,?,0.041,0.063,0.015
